The results in this text go back to ChEMBL document CHEMBL1914444, “Chemical synthesis, biological evaluation and structure-activity relationship analysis of azaisoindolinones, a novel class of direct enoyl-ACP reductase inhibitors as potential antimycobacterial agents” (Bioorg Med Chem, 2011).

pIC50: −log10 of the molar value. ≈ marks a conversion by molar mass, not a printed value.

Test [1] concerns Mycobacterium tuberculosis. In words: Antimycobacterial activity Mycobacterium tuberculosis H37Rv after 6 days by MTT colorimetric assay. Particulars: 144 h. The test is classed as functional, organism-based. A general note: Formazan colour is commonly taken as a measure of viable cells.
Test [2] deals with T1, Enoyl-[acyl-carrier-protein] reductase [NADH] (Mycobacterium tuberculosis) (UniProt P9WGR1).
T1 sequence (whole entry): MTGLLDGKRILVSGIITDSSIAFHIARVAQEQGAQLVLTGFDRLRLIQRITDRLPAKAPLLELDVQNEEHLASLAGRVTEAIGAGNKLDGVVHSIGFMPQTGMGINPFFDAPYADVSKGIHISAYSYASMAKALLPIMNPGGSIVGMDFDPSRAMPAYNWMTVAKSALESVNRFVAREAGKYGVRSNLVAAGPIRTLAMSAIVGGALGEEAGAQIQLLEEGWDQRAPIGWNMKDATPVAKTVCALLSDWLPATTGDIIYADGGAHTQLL
In words: Inhibition of Mycobacterium tuberculosis InhA using 2-trans-decenoyl-CoA as substrate at 100 uM after 5 mins by spectrophotometry. The method, boiled down: (§1)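 Recombinant M. tuberculosis InhA expressed in E. coli (70 nM) was pre-incubated with NADH and compound in 30 mM PIPES, 150 mM NaCl, pH 6.8, 25 °C, with 0.5% final DMSO. Substrate was 2-trans-decenoyl-CoA. Activity was followed as the decrease in A340; initial rates gave % inhibition versus control. Run in triplicate.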

The target of test [3] is T1, Enoyl-[acyl-carrier-protein] reductase [NADH] (Mycobacterium tuberculosis). In words: Inhibition of Mycobacterium tuberculosis InhA using 2-trans-decenoyl-CoA as substrate at 30 uM after 5 mins by spectrophotometry. The method, boiled down:
as §1

What is called MIC is the least concentration at which growth counts as inhibited. The term inhibition denotes the percentage by which the read-out fell short of the control. `CCCCCCCCCCCCNc1cccc(C2(O)NC(=O)c3cnccc32)c1` (racemic) registered an MIC in test [1] of over 100 µM. The values for the inhibition in test [2] and in test [3] were 9% and 1%, respectively.

In test [1], `CCCCCCCCCCCCOc1cccc(C2(O)NC(=O)c3cnccc32)c1` (racemic) registered an MIC of 156 µM (≈ 64 µg/mL). For the same compound, the inhibition in test [2] was determined as 27%; in test [3] it was 12%.

The pIC50 is the negative decadic logarithm of the IC50, by convention in mol/L. High values mean a small IC50, low ones a large IC50. As to `CCCCCCCCCCCCCCCCCCOc1cccc(C2(O)NC(=O)c3cnccc32)c1` (racemic), the pIC50 in test [1] is 4.92. The compound also showed an MIC in test [1] of 25 µM (≈ 12.4 µg/mL). In addition, the inhibition in test [2] was determined as 67%; in test [3] it was 28%.

Consider `NNC(=O)c1ccncc1` [ISONIAZID], for which, in test [1], the MIC worked out at 0.6 µM (≈ 0.0823 µg/mL).

In test [1], `CCCCCCCCCCCCN1C(=O)c2cnccc2C1(O)c1ccccc1` (racemic) had a pIC50 of 5.35 and an MIC of 12.5 µM (≈ 4.93 µg/mL). For the same compound, the inhibition in test [2] is 13%. Further, the inhibition in test [3] was found to be 0%.

Turning to `O=C(O)c1cn(C2CC2)c2cc(N3CCNCC3)c(F)cc2c1=O` [CIPROFLOXACIN], inhibition of growth in test [1] (MIC) required 2.5 µM (≈ 0.828 µg/mL). This counts as single-digit micromolar.

In test [1], `CCCCCCCCCCCCCCCCCCSc1cccc(C2(O)NC(=O)c3cnccc32)c1` (racemic) gave an MIC of over 100 µM. Further, the inhibition in test [3] came to 26%.

In turn, `CCCCCCCCCCCCOc1ccc(C2(O)NC(=O)c3cnccc32)cc1` (racemic) displayed an MIC in test [1] of over 100 µM. Moreover, the inhibition in test [2] turned out to be 16%; in test [3], 1%.

Regarding `CCCCCCCCCCCCc1cccc(C2(O)NC(=O)c3cnccc32)c1` (racemic), in test [1], the pIC50 is 5.15 and the MIC turned out to be 9.8 µM (≈ 3.87 µg/mL).

On to `CCCCCCCCCCCCOC1(c2ccccc2)NC(=O)c2cnccc21` (racemic), for which, in test [1], the pIC50 was 5.02 and it took 25 µM (≈ 9.86 µg/mL) to inhibit growth (MIC). The inhibition in test [3] was 20%.

Turning to `CCCCCCCCCCCCOc1ccccc1C1(O)NC(=O)c2cnccc21` (racemic), the MIC in test [1] was over 100 µM. For the same compound, the inhibition in test [2] and in test [3] was 0% throughout.

In test [1], `CCCCCCCCOc1cccc(C2(O)NC(=O)c3cnccc32)c1` (racemic) showed an MIC of 250 µM (≈ 88.6 µg/mL). In test [2], this compound had an inhibition of 12%.

Turning to `CCCCCCCCCCCCCCC1(O)NC(=O)c2cnccc21` (racemic), the MIC in test [1] is over 100 µM. In test [2], this compound registered an inhibition of 10%.

As for `CCCCCCCCCCCCOc1cccc(C2(OC)NC(=O)c3cnccc32)c1` (racemic), in test [1], the pIC50 is 5.00 and it took 25 µM (≈ 10.6 µg/mL) to inhibit growth (MIC). This compound showed an inhibition in test [2] of 0%.

As for `CCCCCCCCCCCCSc1cccc(C2(O)NC(=O)c3cnccc32)c1` (racemic), the pIC50 in test [1] is 5.19. Also, the MIC in test [1] was found to be 12.5 µM (≈ 5.33 µg/mL). Further, the inhibition came to 66% in test [2] and 15% in test [3].
